In the library only some 4% were active in any assay of this set; here they are far more common.
OX1R antag-1: blocks the human orexin 1 receptor; 0.43% of 330,000 active; O43613; inhibition, % at 5 µM; CHO/OX1R cells, Fluo-8 calcium fluorescence, orexin A;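 active = inhibition above its plate's threshold, mean inhibition of all tested compounds on the plate plus 3 SD, cut at about 37% in these data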;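 also: 0% = orexin A challenge wells and 100% = SB-334867-A antagonist wells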
CHO parental Ca: signal in parental CHO cells, OX1R antagonist counter-screen | inhibition, % at 5.6 µM | 0.63% of 330,000 active | parental CHO-K1, ATP-induced calcium, Fluo-8 fluorescence | AID 463079;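 active = inhibition above that plate's mean sample inhibition plus 3 SD, cut at about 26% in these data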;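 also: 0% = ATP-challenged DMSO wells and 100% = DMSO wells without ATP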
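Test system: untransfected parental CHO cell line; also added: ATP stimulus; dosing: 5.6 µM, single dose; signal: calcium-sensitive Fluo-8 fluorescence; measure: percent inhibition of ATP-evoked calcium rise, normalized to controls; benchmarks: low control ATP plus DMSO, high control DMSO only; replication: one well per compound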
NTR1 ag: agonists of human neurotensin receptor NTR1 | activation, % at 20 µM | AID 493036 | P30989 | 0.17% of 330,000 active | NTR1-U2OS beta-arrestin-GFP spot imaging, agonist mode;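 active = activation at or above 40% of the spot to cytoplasm intensity ratio, with at least 20 cells analyzed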;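 also: 0% = DMSO without peptide and 100% = 100 nM NTR1 peptide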
Target sequence (P30989 whole entry, looked up): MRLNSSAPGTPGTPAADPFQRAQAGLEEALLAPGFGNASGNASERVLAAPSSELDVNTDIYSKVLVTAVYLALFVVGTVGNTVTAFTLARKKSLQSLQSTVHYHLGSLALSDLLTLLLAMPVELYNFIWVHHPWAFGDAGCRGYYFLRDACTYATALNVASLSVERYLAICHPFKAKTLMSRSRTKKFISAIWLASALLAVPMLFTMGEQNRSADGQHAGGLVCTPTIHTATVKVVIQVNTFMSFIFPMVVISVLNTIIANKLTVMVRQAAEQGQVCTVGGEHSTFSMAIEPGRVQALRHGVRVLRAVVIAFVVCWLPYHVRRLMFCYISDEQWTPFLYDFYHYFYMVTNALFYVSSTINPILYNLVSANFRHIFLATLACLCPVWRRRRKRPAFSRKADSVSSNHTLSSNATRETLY
OX1R antag-2: OX1R (human) antagonism; O43613; OX1R-expressing cells, FRET antagonist read-out; inhibition, % at 6.6 µM; 1.8% of 330,000 active; AID 485270; in the data active = inhibition mostly above about 38%, no sharp cut-off; inactive = mostly below about 40%;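 also: 0% = agonist challenge alone and 100% = reference antagonist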
TAAR1 agonist: human TAAR1 agonism | Q96RJ0 | CHO RD-HGA16 TAAR1, Fluo-8 calcium fluorescence; vehicle wells 0%, saturating PEA agonist 100% | activation, % at 3 µM | 0.99% of 360,000 active | AID 624467;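 active = activation above the mean activation of all test compounds in the run plus 3 SD, cut at about 38% in these data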
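Test system: RD-HGA16 (CHO) cells co-expressing Gα16 and hTAAR1; dosing: one-point dosing at 3 µM (nominal); timing: 17-24 h seeding, 75 min 37 °C dye, 30 min RT; signal: kinetic Fluo-8 calcium fluorescence; read-out basis: % activation relative to PEA EC100 response; controls: DMSO and PEA EC100; replicates: n 1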
TAAR1 antag: human TAAR1 antagonism. CHO RD-HGA16 TAAR1, Fluo-8 calcium fluorescence, antagonist. inhibition, % at 3 µM. 1.5% of 360,000 active. AID 624466;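 active = inhibition above a per-plate cutoff, the mean inhibition of test compounds on that plate plus 3 SD, cut at about 49% in these data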;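 also: 0% = DMSO plus EC80 beta-PEA response and 100% = DMSO alone without agonist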
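Test system – hTAAR1-expressing CHO RD-HGA16 cells, Gα16-coupled · Reagent – β-PEA at EC80 concentration, post-compound challenge · Compound dosing – 3 µM, single point · Timing – 140 s kinetic read after compound, 140 s after agonist · Detection – Fluo-8 intracellular calcium dye fluorescence, real-time kinetic reads · Control set – DMSO and EC80 PEA controls · Repeats – n of 1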
* hit, by the source's call; nt = not tested or not shown.

SMILES	OX1R antag-1	CHO parental Ca	NTR1 ag	OX1R antag-2	TAAR1 agonist	TAAR1 antag
Cc1cc(C)cc(NC(=O)Nc2ccc(-n3ccc(C(F)(F)F)n3)cc2)c1	54.2*	40.2*	5.1	53.6*	4.1	31.6
CN(C)c1ccc(NC(=O)c2sc(SCC(=O)Nc3nccs3)nc2N)cc1	22.1	0.4	4.7	14.9	19.5	66.7*
O=C(NC1CCCCC1)N1CCN(c2ccccc2Cl)CC1	-8.9	0.6	-1.2	4.0	0.9	2.7
CCOC(=O)c1c(NC(=O)CSc2nc3cc(Cl)ccc3s2)sc(C(C)=O)c1C	-13.3	-7.1	3.9	6.5	-0.6	-15.3
COC(=O)c1ccc(C)c(NC(=O)c2c(-c3ccccc3)noc2C)c1	10.4	-12.3	3.1	38.3*	1.4	8.3
COc1ccc(NC(=O)CN(C)C(=O)c2cc(-c3ccncc3)nc3ccccc23)cc1	-14.1	-8.4	-0.2	11.4	19.4	51.5*
COc1cccc(/C=C2\CC(C)Cc3c2nc2ccccc2c3C(=O)O)c1OC (stereo not given)	-20.1	-6.1	-0.1	75.4*	0.3	-9.3
O=C(CSc1ccc(Br)cc1)NCC(c1ccco1)N1CCCCC1 (stereo not given)	-26.2	-10.7	-0.1	15.8	-2.5	-22.1
COc1ccccc1N(CC(=O)NCCSCc1ccco1)S(=O)(=O)c1ccccc1	23.3	-33.5	-0.1	50.9*	7.7	38.7
O=C(c1cc(-c2cccs2)nc2ccccc12)N1CCN(S(=O)(=O)c2ccccc2)CC1	-35.9	-12.1	3.8	3.2	22.6	48.4
O=C(Cc1ccccc1)Nc1nc(-c2ccc(F)c(F)c2)cs1	4.8	-6.6	-0.3	15.1	4.9	56.3*
Cc1noc(C)c1CSCC(=O)Nc1ccc(S(C)(=O)=O)cc1	-0.3	-5.9	1.3	-2.2	0.8	-15.3
CCC(CO)Oc1cc(NCc2ccc(C(C)(C)C)cc2)c2ncn(C(C)C)c2c1 (stereo not given)	49.5	50.2*	19.7	14.2	17.4	29.1
Cc1cc(C(=O)CSc2ncnc3ccccc23)c(C)n1C1CC1	-30.1	-29.5	5.1	0.1	5.6	25.3
COc1ccc(OC)c(Nc2ccc(C(=O)O)cc2[N+](=O)[O-])c1	7.6	-2.7	-1.9	33.1	0.2	16.6
CNC(=O)Nc1ccc(S(N)(=O)=O)cc1	-17.9	6.9	-0.5	2.9	0.0	-6.3
CN1C[C@@H]2[C@@H]3C(=O)N(Cc4ccccc4)C(=O)[C@@H]3[C@](Cc3ccccc3)(C1=O)N2C(=O)c1ccc(F)cc1	nt	nt	nt	nt	0.3	13.4
CC(=O)N1CC(C)Sc2ccc(S(=O)(=O)NCCc3ccc(C)cc3)cc21 (stereo not given)	-17.6	-4.4	2.7	47.3	10.4	-15.2
COc1ccc(CNC(=O)CN(C(=O)c2snc(C(N)=O)c2N)c2ccccc2F)cc1	-6.3	-13.9	0.7	21.8	13.9	40.3
COC(=O)c1cccc(NC(=O)CCSc2ccc(Cl)cc2)c1C	1.7	27.8	-0.9	12.9	77.4*	91.3*
C[C@@H]1CN([C@@H](C)CO)C(=O)CCCn2cc(nn2)CO[C@H]1CN(C)C(=O)NC1CCCCC1	nt	nt	nt	nt	5.0	4.0
C[C@H]1CN([C@@H](C)CO)C(=O)CCCn2cc(nn2)CO[C@@H]1CN(C)C(=O)c1ccc2ccn(C)c2c1	nt	nt	nt	nt	-0.1	10.8
Clc1ccc(C2=CC(c3ccco3)n3ncnc3N2)cc1 (stereo not given)	-8.1	-3.2	0.5	31.8	107.1*	24.2
C=CCOc1ccc(C2=NOC(C(=O)Nc3ccc4c(c3)OCCO4)C2)cc1OC (stereo not given)	-26.1	-6.9	0.7	6.8	0.1	-17.7
CCOc1ccc(CCNC(=O)CS(=O)Cc2nc(-c3ccccc3Cl)oc2C)cc1OCC (stereo not given)	17.6	-25.5	-0.1	72.1*	-1.1	-18.8
O=C(N[C@H](C(=O)N1CCC[C@H]1C(=O)NC1CCCC1)C1CCCCC1)c1cccs1	nt	nt	nt	nt	-0.9	-27.7
CCOC(=O)c1ccc(NC(=O)CNNC(=O)COc2ccccc2C)cc1	5.1	-15.6	-1.1	14.1	1.1	-17.6
O=C(c1nc[nH]c1C(=O)N1CCc2ccccc2C1)N1CCc2ccccc2C1	4.2	-7.7	-0.1	11.9	37.9*	47.6
COCc1[nH]nc2c1C(c1ccc(Br)cc1)N(c1ccc(OC)cc1)C2=O (stereo not given)	nt	nt	nt	nt	6.5	-18.2

Source: PubChem BioAssay (several laboratories)
